Experiments:
Mus musculus [1] = test: Effect on humoral immune response in mice against sheep red blood cells by the plaque-forming cell (PFC/10e6 spleen cells) method in experiment 6 at dose 12 mg/kg; assay type: functional
How it was run: (§1)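 Male CDF1 (Balb/c × DBA/2Cr) mice, 8-10 weeks old, groups of four, were immunized iv with 1 × 10^8 SRBC in PBS. After 24 h they received a single sc inguinal dose in saline, or as a suspension in saline with 1% Me2SO. Spleens were taken 4 days later and hemolytic plaque-forming cells counted by Cunningham's method. Values are the mean of four mice ± SE, with a paired Student's t test against the control.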

Mus musculus [2] = test: Tested for increase in foot-pad thickness (mm) by its effect on cellular immune response in mice against sheep red blood cells by the DHR method in experiment 15 at dose 3 mg/kg; assay type: functional
How it was run: (§2)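 Male mice, 8–10 weeks old, ICR strain. Groups of four were sensitized with 1 × 10^8 SRBC in PBS into one hind footpad, with compound given sc in the inguinal region in saline or saline/1% Me2SO. Four days later, 1 × 10^8 SRBC were injected into the other hind footpad. Foot thickness was measured with a dial gauge just before and 24 h after this challenge, and the increase was taken as the difference. Values are the mean of four mice ± SE.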

Mus musculus [3] = test: Effect on humoral immune response in mice against sheep red blood cells by the plaque-forming cell (PFC/10e6 spleen cells) method in experiment 6 at dose 3 mg/kg; assay type: functional; how it was run: as §1
Mus musculus [4] = test: Tested for increase in foot-pad thickness (mm) by its effect on cellular immune response in mice against sheep red blood cells by DHR method in experiment 15 at dose 12 mg/kg; assay type: functional; how it was run: as §2
[5] = (§3) Acute lethal dose was determined in mice upon intravenous administration; assay type: ADME, organism-based; conditions: mouse, in vivo
How it was run: (§4)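 Male mice, 8–10 weeks old, CDF1 (Balb/c × DBA/2Cr). Groups of six dosed once, either iv or sc. Three to five dose levels were chosen from 400, 300, 150, 80, 40, 20 and 10 mg/kg. LD50 was calculated by the Litchfield–Wilcoxon method. Vehicle was saline or saline with 1% Me2SO, depending on compound.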

Mus musculus [6] = test: Effect on humoral immune response in mice against sheep red blood cells by the plaque-forming cell (PFC/10e6 spleen cells) method in experiment 8 at dose 12 mg/kg; assay type: functional; how it was run: as §1
Mus musculus [7] = test: Tested for increase in foot-pad thickness (mm) by its effect on cellular immune response in mice against sheep red blood cells by DHR method in experiment 17 at dose 12 mg/kg; assay type: functional
How it was run: (§5)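 Male ICR mice, 8-10 weeks old, groups of four, were sensitized with 1 × 10^8 SRBC in PBS into one hind footpad and dosed sc in the inguinal region, in saline or in saline with 1% Me2SO. Four days later the other footpad was challenged with 1 × 10^8 SRBC. Foot thickness was gauged just before and 24 h after challenge, and the increase was reported as mean of four ± SE.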

Mus musculus [8] = test: Effect on humoral immune response in mice against sheep red blood cells by the plaque-forming cell (PFC/10e6 spleen cells) method in experiment 8 at dose 3 mg/kg; assay type: functional; how it was run: as §1
Mus musculus [9] = test: Tested for increase in foot-pad thickness (mm) by its effect on cellular immune response in mice against sheep red blood cells by the DHR method in experiment 17 at dose 3 mg/kg; assay type: functional; how it was run: as §5
Mus musculus [10] = test: Tested for increase in foot-pad thickness (mm) by its effect on cellular immune response in mice against sheep red blood cells by the DHR method in experiment 13 at dose 3 mg/kg; assay type: functional; how it was run: as §5
Mus musculus [11] = test: Effect on humoral immune response in mice against sheep red blood cells by the plaque-forming cell (PFC/10e6 spleen cells) method in experiment 4 at dose 12 mg/kg; assay type: functional; how it was run: as §1
Mus musculus [12] = test: Effect on humoral immune response in mice against sheep red blood cells by the plaque-forming cell (PFC/10e6 spleen cells) method in experiment 4 at dose 3 mg/kg; assay type: functional; how it was run: as §1
Mus musculus [13] = test: Tested for increase in foot-pad thickness (mm) by its effect on cellular immune response in mice against sheep red blood cells by DHR method in experiment 13 at dose 12 mg/kg; assay type: functional; how it was run: as §5
Mus musculus [14] = test: Effect on humoral immune response in mice against sheep red blood cells by the plaque-forming cell (PFC/10e 6 spleen cells) method in experiment 9 at dose 12 mg/kg; assay type: functional; how it was run: as §1
Mus musculus [15] = test: Effect on humoral immune response in mice against sheep red blood cells by the plaque-forming cell (PFC/10e 6 spleen cells) method in experiment 9 at dose 3 mg/kg; assay type: functional; how it was run: as §1
Mus musculus [16] = test: Acute lethal dose was determined in mice upon subcutaneous administration; assay type: ADME, organism-based; conditions: in vivo, sc; how it was run: as §4
Mus musculus [17] = test: Tested for increase in foot-pad thickness (mm) by its effect on cellular immune response in mice against sheep red blood cells by DHR method in experiment 11 at dose 12 mg/kg; assay type: functional; how it was run: as §5
Mus musculus [18] = test: Effect on humoral immune response in mice against sheep red blood cells by the plaque-forming cell (PFC/10e 6 spleen cells) method in experiment 2 at dose 12 mg/kg; assay type: functional
How it was run: (§6)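 Male ICR mice, 8-10 weeks old, groups of four, were immunized iv with 1 × 10^8 SRBC in PBS. After 24 h they received a single sc inguinal dose in saline, or as a suspension in saline with 1% Me2SO. Splenic hemolytic plaque-forming cells were counted 4 days later by Cunningham's method. Values are the mean of four ± SE, with a paired t test against the control.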

Mus musculus [19] = test: Effect on humoral immune response in mice against sheep red blood cells by the plaque-forming cell (PFC/10e 6 spleen cells) method in experiment 2 at dose 3 mg/kg; assay type: functional; how it was run: as §6
Mus musculus [20] = test: Tested for increase in foot-pad thickness (mm) by its effect on cellular immune response in mice against sheep red blood cells by the DHR method in experiment 11 at dose 3 mg/kg; assay type: functional; how it was run: as §5
Mus musculus [21] = test: Tested for increase in foot-pad thickness (mm) by its effect on cellular immune response in mice against sheep red blood cells by the DHR method in experiment 10 at dose 3 mg/kg; assay type: functional; how it was run: as §5
Mus musculus [22] = test: Effect on humoral immune response in mice against sheep red blood cells by the plaque-forming cell (PFC/10e 6 spleen cells) method in experiment 1 at dose 3 mg/kg; assay type: functional; how it was run: as §1
Mus musculus [23] = test: as §3; assay type: ADME, organism-based; conditions: in vivo; how it was run: as §4
Mus musculus [24] = test: Effect on humoral immune response in mice against sheep red blood cells by the plaque-forming cell (PFC/10e 6 spleen cells) method in experiment 1 at dose 12 mg/kg; assay type: functional; how it was run: as §1
Mus musculus [25] = test: Tested for increase in foot-pad thickness (mm) by its effect on cellular immune response in mice against sheep red blood cells by DHR method in experiment 10 at dose 3 mg/kg; assay type: functional; how it was run: as §5

Question: Which results are given for `Brc1ccc2c(c1)C1C(CC2)N=C2SCCN21` (configuration not stated)?
Answer: PFC (Mus musculus [1]): 870; Increase in footpad thickness (Mus musculus [2]): 0.35 mm; PFC (Mus musculus [3]): 980; Increase in footpad thickness (Mus musculus [4]): 0.38 mm

Question: Which results are given for `C[C@@H]1SC2=NC3c4ccccc4CCC3N2[C@@]1(O)c1ccccc1` (some centres not stated)?
Answer: LD50 [5]: 170 mg/kg; PFC (Mus musculus [6]): 1120; Increase in footpad thickness (Mus musculus [7]): 0.52 mm; PFC (Mus musculus [8]): 550; Increase in footpad thickness (Mus musculus [9]): 0.28 mm

Question: With `Clc1ccc2c(c1)CCC1N=C3SCCN3C21` (configuration not stated) as the compound, how does the Increase in footpad thickness (Mus musculus [10]) read?
Answer: Its Increase in footpad thickness is 0.27 mm.

Question: What about the PFC (Mus musculus [11]) of the same compound?
Answer: The PFC was 1700.

Question: What about the PFC (Mus musculus [12]) of the same compound?
Answer: The PFC was 1880.

Question: What about the Increase in footpad thickness (Mus musculus [13]) of the same compound?
Answer: Its Increase in footpad thickness is 0.28 mm.

Question: With `CC1=C(c2ccccc2)N2C(=NC3c4ccccc4CCC32)S1` (configuration not stated) as the compound, how does the Increase in footpad thickness (Mus musculus [7]) read?
Answer: The Increase in footpad thickness was 0.32 mm.

Question: What about the PFC (Mus musculus [14]) of the same compound?
Answer: The PFC was 470.

Question: And the PFC (Mus musculus [15])?
Answer: Its PFC is 740.

Question: And the Increase in footpad thickness (Mus musculus [9])?
Answer: Its Increase in footpad thickness is 0.2 mm.

Question: What does the source list for `Clc1ccc2c(c1)CCC1C2N=C2SCCN21` (cis isomer)?
Answer: Increase in footpad thickness (Mus musculus [10]): 0.26 mm; PFC (Mus musculus [11]): 970; PFC (Mus musculus [12]): 1560; Increase in footpad thickness (Mus musculus [13]): 0.33 mm

Question: For `Brc1ccc2c(c1)C1N=C3SCCN3C1CC2` (cis isomer), which PFC (Mus musculus [1]) is on record?
Answer: The PFC was 1495.

Question: What about the Increase in footpad thickness (Mus musculus [2]) of the same compound?
Answer: Its Increase in footpad thickness is 0.36 mm.

Question: What about the PFC (Mus musculus [3]) of the same compound?
Answer: The PFC was 960.

Question: And the Increase in footpad thickness (Mus musculus [4])?
Answer: Its Increase in footpad thickness is 0.45 mm.

Question: Which LD50 (Mus musculus [16]) does the source give for `c1ccc2c(c1)CCC1N=C3SCCN3C21` (stereo in doubt) here?
Answer: Its LD50 is 68 mg/kg.

Question: And the LD50 [5]?
Answer: The LD50 was 20 mg/kg.

Question: And the Increase in footpad thickness (Mus musculus [17])?
Answer: Its Increase in footpad thickness is 0.38 mm.

Question: What about the PFC (Mus musculus [18]) of the same compound?
Answer: Its PFC is 1610.

Question: And the PFC (Mus musculus [19])?
Answer: Its PFC is 1800.

Question: What about the Increase in footpad thickness (Mus musculus [20]) of the same compound?
Answer: The Increase in footpad thickness was 0.37 mm.

Question: Which results are given for `c1ccc2c(c1)CCC1C2N=C2SCCN21` (stereo in doubt)?
Answer: Increase in footpad thickness (Mus musculus [21]): 0.42 mm; PFC (Mus musculus [22]): 1220; LD50 (Mus musculus [16]): 116 mg/kg; LD50 (Mus musculus [23]): 27 mg/kg; PFC (Mus musculus [24]): 860; Increase in footpad thickness (Mus musculus [25]): 0.44 mm

Reference: ChEMBL document CHEMBL1121366, “Synthesis and immunological activity of 5,6,6a,8,9,11a-hexahydronaphth[1',2':4,5]imidazo[2,1-b]thiazoles and 5,6,6a,9,10,11a-hexahydroanaphth[2',1':4,5]imidazo[2,1-b]thiazoles” (J Med Chem, 1980)
